Source: ChEMBL document CHEMBL1131456, “Synthesis, pharmacological characterization, and quantitative structure-activity relationship analyses of 3,7,9,9-tetraalkylbispidines: derivatives with specific bradycardic activity” (J Med Chem, 1998)

Tests used:
Cavia porcellus [1] = organism: Cavia porcellus; assay: Sum of the scores of decrease of the sinus rate and selectivity versus the decrease in force of contraction; type: functional
Rattus norvegicus [2] = organism: Rattus norvegicus; assay: Score point for the selectivity versus additional effect R&T interval.; type: functional
Rattus norvegicus [3] = organism: Rattus norvegicus; assay: Score value indicates desire effect on heart rate; type: functional
Cavia porcellus [4] = organism: Cavia porcellus; assay: Score value indicates decrease of the sinus rate; type: functional
[5] = Selectivity quotient (F75/SR75); # means very high (estimated); type: functional
How it was run: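 Isolated atria in oxygenated buffer at 35 °C. Spontaneously beating right atria gave sinus rate; left atria paced at 2 Hz with 1 ms rectangular pulses gave isometric force of contraction. Cumulative concentration-response curves used up to five concentrations. EC75 (25% decrease from predrug value) was taken as the geometric mean of individual values. Quotient is F75/SR75.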

Cavia porcellus [6] = organism: Cavia porcellus; assay: Score value indicates selectivity versus the decrease in force of contraction; type: functional
Cavia porcellus [7] = organism: Cavia porcellus; assay: Score point for the selectivity versus additional effect FRP.; type: functional
Rattus norvegicus [8] = organism: Rattus norvegicus; assay: Total score (SS)
Rattus norvegicus [9] = assay: In vivo activity in anesthetized rat was measured as the diastolic arterial pressure which provides information on the peripheral resistance of the cardiovascular system and selectivity regarding bradycardia; type: functional, Artery
How it was run: (§1)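 Male Wistar rats (280–360 g) under urethane (1.25 g/kg ip), intubated and breathing spontaneously. Femoral arterial pressure was recorded with needle-electrode ECG, analysed every 30 s. Compound was given by continuous femoral-vein infusion at 0.1 mL/min, with concentration raised tenfold every 10 min (3 doses). ED75/ED125 is the dose giving a 25% decrease/increase from the predrug value, reported as the geometric mean of individual EDs.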

Rattus norvegicus [10] = organism: Rattus norvegicus; assay: Selectivity quotient (DAP125/HR75)
Cavia porcellus [11] = organism: Cavia porcellus; assay: In vitro activity in guinea pig atria was measured as rate of spontaneously beating right atrium (SR) which reflects the activity of the sinus node; type: functional; conditions: Cardiac atrium
How it was run: (§2)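 Isolated guinea pig atria in oxygenated buffer at 35 °C. Right atria beat spontaneously; left atria were paced at 2 Hz with 1 ms rectangular pulses and isometric contractions were recorded. Cumulative concentration–response curves were run with up to five concentrations. EC75/EC125 is the concentration giving a 25% decrease/increase from the predrug value, reported as the geometric mean of individual ECs.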

Cavia porcellus [12] = organism: Cavia porcellus; assay: Selectivity quotient (FRP125/SR75); type: functional
How it was run: (§3)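 Atrial selectivity quotients were calculated from the guinea pig atrial EC values as F75/SR75 and FRP125/SR75.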

Rattus norvegicus [13] = assay: In vivo activity in anesthetized rat was measured as the R alpha T-interval of the rat ECG which reflects the time from ventricular excitation to recovery; type: functional, Cardiac ventricle; how it was run: as §1
Rattus norvegicus [14] = organism: Rattus norvegicus; assay: Score value indicates selectivity against the undesired effect on diastolic blood pressure; type: functional, Artery
[15] = Partition coefficient (logP); type: physicochemical; conditions: octanol/water; read-out: logP
How it was run: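 Lipophilicity was measured by reversed-phase HPLC. Mobile phase was methanol/0.005 M phosphate buffer pH 4 (60/40) with 0.1% SDS and 0.1 M NaClO4, at 23.0 ± 0.5 °C, with UV detection at 205 nm.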

Cavia porcellus [16] = organism: Cavia porcellus; assay: In vitro activity in guinea pig atria as the functional refractory period (FRP), which is the shortest interval between a double stimulus causing a double contraction.; how it was run: as §2
Rattus norvegicus [17] = organism: Rattus norvegicus; assay: Selectivity quotient (R&T125/HR75)
Rattus norvegicus [18] = assay: In vivo activity in anesthetized rat was measured as heart rate which provides information on in vivo bradycardic activity; type: functional; how it was run: as §1
Cavia porcellus [19] = organism: Cavia porcellus; assay: In vitro activity in guinea pig atria was measured as the peak force of contraction (F) of a stimulated left atrium; type: functional; conditions: Cardiac atrium; how it was run: as §2
Cavia porcellus [20] = organism: Cavia porcellus; assay: Selectivity quotient (F75/SR75); type: functional; how it was run: as §3

SMILES | Score (Cavia porcellus [1]) | Score (Rattus norvegicus [2]) | Score (Rattus norvegicus [3]) | Score (Cavia porcellus [4]) | Selectivity quotient [5] | Score (Cavia porcellus [6]) | Score (Cavia porcellus [7]) | total score (SS) (Rattus norvegicus [8]) | ED125 (Rattus norvegicus [9]) [µM/kg] | Selectivity quotient (Rattus norvegicus [10]) | EC75 (Cavia porcellus [11]) [µM] | Selectivity quotient (Cavia porcellus [12]) | ED125 (Rattus norvegicus [13]) [µM/kg] | Score (Rattus norvegicus [14]) | logP [15] | EC125 (Cavia porcellus [16]) [µM] | Selectivity quotient (Rattus norvegicus [17]) | ED75 (Rattus norvegicus [18]) [µM/kg] | EC75 (Cavia porcellus [19]) [µM] | Selectivity quotient (Cavia porcellus [20])
CCCCN1CC2CN(CC(C)C)CC(C1)C2(C)C | 4 | 5 | 5 | 4 | # | 0 | 4 | 4 | >41 | >7 | 3.07 | 0.27 | 0.73 | -1 | 3.7 | 0.82 | 0.13 | 5.7 | – | –
CCCN1CC2CN(CCC)CC(C1)C2(CC)CC | 3 | 5 | 4 | 3 | # | 0 | 4 | 1 | 10 | 0.8 | 3.53 | 0.43 | 2.1 | -3 | 3.85 | 1.52 | 0.18 | 12 | – | –
CC(C)N1CC2CN(C(C)C)CC(C1)C2(C)C | 0 | 4 | 1 | 2 | # | -2 | 0 | -2 | – | 1 | 10.9 | 10.2 | 18 | -3 | 2.48 | 111 | 0.35 | 52 | – | –
CCCCC1(CCCC)C2CN(CC3CCCCC3)CC1CN(C(C)C)C2 | 0 | 5 | 4 | 5 | – | -5 | 3 | 3 | >66 | >7 | 1.9 | 0.76 | 1.1 | -1 | 7.61 | 1.45 | 0.12 | 9.3 | 3.65 | 1.92
C=CCCN1CC2CN(CCCC)CC(C1)C2(C)C | 5 | 5 | 5 | 5 | – | 0 | 3 | 1 | 2.2 | 0.37 | 1.21 | 1.72 | 0.7 | -4 | 3.42 | 2.08 | 0.12 | 5.9 | 106 | 87.6
CC(C)CN1CC2CN(C(C)C)CC(C1)C21CCCCC1 | 5 | 5 | 5 | 5 | – | 0 | 3 | 4 | >41 | >7 | 1 | 1.54 | 0.73 | -1 | 4.29 | 1.54 | 0.13 | 5.7 | 35.5 | 35.5
